SR-BI DiI inh = inhibitors of mouse SR-BI mediated HDL lipid uptake; ldlA[mSR-BI] CHO cells, DiI-HDL uptake fluorescence, 3 h; inhibition, % at 12.5 µM; AID 488896; Q61009; 320,000 compounds, 0.96% hits;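 active means mean replicate inhibition of at least 70% and a set share of replicates each scoring 70 or more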;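 further: 0% = median of neutral control wells and 100% = median of positive control wells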
Target sequence (Q61009 whole entry, looked up): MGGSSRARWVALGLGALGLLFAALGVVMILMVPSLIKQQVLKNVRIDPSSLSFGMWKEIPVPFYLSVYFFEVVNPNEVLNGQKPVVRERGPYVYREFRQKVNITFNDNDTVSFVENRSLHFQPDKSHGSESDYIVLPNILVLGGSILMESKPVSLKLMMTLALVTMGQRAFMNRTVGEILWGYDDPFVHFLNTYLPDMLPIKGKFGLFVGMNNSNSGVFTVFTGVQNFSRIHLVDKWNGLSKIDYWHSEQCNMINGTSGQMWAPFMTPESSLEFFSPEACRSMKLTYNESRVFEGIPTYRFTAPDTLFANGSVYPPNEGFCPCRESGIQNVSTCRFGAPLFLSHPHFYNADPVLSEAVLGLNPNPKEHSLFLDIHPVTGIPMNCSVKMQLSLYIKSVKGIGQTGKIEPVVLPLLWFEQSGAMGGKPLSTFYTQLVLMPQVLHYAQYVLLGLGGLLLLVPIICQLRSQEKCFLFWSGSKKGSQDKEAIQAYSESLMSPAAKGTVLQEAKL
MITF TRPM1 HTS = MITF TRPM1 promoter activation in melanoma cells; SK-MEL-5 TRPM1-promoter luciferase, 24 h; % of positive control, neutral wells = 0; activation, % at 12.5 µM; 300,000 compounds, 0.75% hits; AID 588334;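 active means mean activation of at least 80% with every replicate also reaching 80%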;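 further: 0% = neutral control wells and 100% = parthenolide positive control wells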
Wnt act = activates Wnt/beta-catenin signaling in a reporter cell assay; activator, plate reader; AID 743398; activation, % at 9.35 µM; 300,000 compounds, 1.2% hits; in the data active means activation above about 30%, passing the limit was not always enough;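 further: 0% = neutral control wells and 100% = positive control wells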
SR-BI uptake up = activators of SR-BI mediated HDL lipid uptake; CHO ldlA[mSR-BI] cells, DiI-HDL uptake fluorescence, 3 h; 100 = double the neutral-control signal; activation, % at 12.5 µM; 320,000 compounds, 0.096% hits; AID 504775;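 active means mean replicate activation of at least 60% and every replicate at or above 60%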;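 further: 0% = median plate neutral-control signal and 100% = twice that signal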
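Material: SR-BI-overexpressing, LDLR-lacking CHO cells; schedule: compound exposure 3 h, 37 °C; reagent: DiI-labelled HDL at 10 µg/mL final; technique: bottom-read fluorescence, 550/595 nm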
HSF1 activator = increases HSF-1 driven luciferase reporter signal; NIH3T3-HGL HSF-1 luciferase reporter, MG132, 8 h; 100% = twice DMSO control signal; activation, % at 9 µM; 300,000 compounds, 1.7% hits; AID 504408;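 active means mean replicate activation of at least 50% with a set share of replicates each reaching 50%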;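 further: 0% = median of the neutral control wells and 100% = twice that signal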
DiI quench = quenches DiI-HDL fluorescence, an SR-BI assay artifact | cell-free DiI-HDL fluorescence quenching, 30 min | 470 compounds, 20% hits | AC50, µM (top dose mostly 35 µM), for inactives: at the top dose activity change, negative = quenching | shares compounds with SR-BI DiI inh;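 active means quenching, a falling signal, with AC50 below a set limit tied to the top valid dose, actives reach about 32 µM in these data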
An asterisk follows results filed as active; ? = inconclusive; · = not tested or not shown. Most compounds without a hit are left out; they make up all but 3.6% or so of the library.

SMILES	SR-BI DiI inh	MITF TRPM1 HTS	Wnt act	SR-BI uptake up	HSF1 activator	DiI quench
Cc1c(C(=O)OCC2CCCO2)[nH]c2c1C(=O)CC(c1ccco1)C2 (configuration not stated)	53	-14	·	-53	57*	-10%
CC(C)(C)S(=O)(=O)c1cnc(N2CCOCC2)nc1N	-8	·	2	8	-2	·
COC(=O)C[C@@H]1C[C@H]2c3cc(NC(=O)Nc4ccccc4F)ccc3O[C@H]2[C@@H](CO)O1	·	·	-1	·	·	·
CCOC(=O)[C@]12CCC=C1N(Cc1ccc3c(c1)OCO3)C(=O)[C@H](CC(=O)NCc1ccc(C)o1)C2	·	·	1	·	·	·
COc1ccc(NC(=O)c2cc(-c3cccs3)on2)cc1OC	44	32	·	-44	21	·
CC(C)[C@H](NC(=O)c1ccco1)C(=O)OCC(=O)c1ccc2c(c1)NC(=O)CO2	-20	-50	-2	20	1	-5%
COc1ccc(CCN2CC(C(=O)NCc3cc(C(C)C)no3)CCC2=O)cc1 (configuration not stated)	-12	12	0	12	7	-2%
CCCCn1nc2cc(C(=O)NC3CCCc4ccccc43)ccc2c1OCC (configuration not stated)	80*	-12	-4	-80	13	-3%
O=C(Nc1ccc(Cl)cc1)Nc1nc(-c2ccccc2)cs1	25	7	-1	-25	14	·
CC(=O)Nc1ccc(NC(=O)c2ccc(COc3ccccc3)cc2)cc1	-7	·	-1	7	3	·
Cc1cc(=O)oc2cc(OCC(=O)N3CCN(C(=O)C4COc5ccccc5O4)CC3)c(Cl)cc12 (configuration not stated)	80*	6	0	-80	6	-5%
Cc1cc(C)nc(Nc2n[nH]c(-c3ccc(C(C)(C)C)cc3)n2)n1	108*	20	3	-108	6	11µM*
CCc1nc2oc3ccccc3c(=O)c2c(=O)n1CCOC	-21	·	-7	21	0	·
COc1cc(-c2nnn(Cc3ccccc3C)n2)cc(OC)c1OC	101*	-8	0	-101	13	2%
Cc1cc(C)nc(NS(=O)(=O)c2ccccc2)n1	-5	-10	·	5	8	·
CCn1nccc1C(=O)Nc1ccc(Cl)cn1	-11	46	21	11	16	·
COc1ccc(NC(=O)Nc2nnc(-c3ccccc3SCc3ccccc3)s2)cc1	101*	3	·	-101	25	3.2µM*
CC(=O)Oc1ccc(C(=O)Nc2cc(NC(=O)c3ccc(OC(C)=O)cc3)cc(C(=O)NC(C)(C)C)c2)cc1	22	-11	-1	-22	21	6%
COCCOc1ccc(C(F)(F)F)cc1NC(=O)c1ccc(C(F)(F)F)cc1	18	-3	0	-18	-3	·
COc1ccc(NC(=S)Nc2ccc3c(c2)c(=O)n(C)n3-c2ccccc2)cc1	·	·	-1	·	·	·
COC(=O)CCc1nc2c(C#N)c(-c3ccc(Cl)cc3)ccn2n1	-5	-2	1	5	-15	·
COc1cc(/C=N/Nc2ccccc2)ccc1OC(=O)c1cccs1	·	·	4	·	·	·
COc1ccc(/C=N/Nc2nccnc2Cl)cc1	-7	1	·	7	-5	·
CNc1nc(-c2ccc3c(c2)CCN3C(=O)c2ccccc2F)c(C)s1	57	25	-1	-57	5	-4%
CC(=O)c1c(C)[nH]c(C(=O)Nc2ccc(C)c(S(=O)(=O)Nc3ccc(C)cc3C)c2)c1C	83*	-16	-1	-83	15	11%
SMILES	SR-BI DiI inh	MITF TRPM1 HTS	Wnt act	SR-BI uptake up	HSF1 activator	DiI quench
COc1cc(C2CC(=O)c3c([nH]c(C(=O)OCCOC(C)C)c3C)C2)cc(OC)c1OC (configuration not stated)	82*	-41	-5	-82	8	-2%
CC(=O)N1N=C(c2ccc(Br)cc2)CC1c1ccc(Br)cc1 (configuration not stated)	·	·	-3	·	·	·
CN1CCc2ccc(NC(=O)c3ccc(C(F)(F)F)cc3)cc2C1	82*	-5	7	-82	25	2%
Cc1ccc(S(=O)(=O)NC(=O)C2(C)CCN2C(=O)COc2ccc(Cl)cc2)nc1 (configuration not stated)	·	·	-3	·	·	·
CCCCOCC1CN(CCCC)S(=O)(=O)c2c(cccc2Sc2ccc(OC)c(OC)c2)O1 (configuration not stated)	·	·	-5	·	·	·
COC(=O)c1c(C)[nH]c(C(=O)C(C)OC(=O)C2CC(=O)N(c3ccc(C)cc3)C2)c1C (configuration not stated)	77*	-13	-1	-77	·	-2%
C=CCn1c2ccccc2c(=O)c2cc(C#Cc3ccsc3)ccc21	·	·	·	·	10	·
O=C(NCCOc1ccccc1)c1cccc2c1C(=O)c1ccc(Cl)cc1S2(=O)=O	3	1	-5	-3	·	·
CCOC(=O)N1CCN(CC(O)COC2CC(C)CCC2C(C)C)CC1 (configuration not stated)	78*	6	·	-78	6	-4%
O=[N+]([O-])c1ccccc1Nc1ccccc1[N+](=O)[O-]	40	3	-1	-40	·	·
Cc1ccc(-c2nn(-c3ccccc3)cc2/C=C/C(=O)OCC(=O)NC2CC2)o1	72*	-4	-1	-72	8	11%
CC(C)(C)C(=O)Nc1sc2c(c1-c1nc3ccccc3[nH]1)CCCC2	104*	-14	-6	-104	-3	9µM*
COC(=O)c1cc2c(ccn2-c2ccc(F)cc2)n1Cc1ccc(C#N)cc1	78*	14	-3	-78	?	2%
CCOC(=O)Nc1nc(-c2ccccc2)c(C(=O)c2ccccc2)s1	75*	-39	·	-75	-22	-2%
O=C(CN1CCN(c2ncc(C(F)(F)F)cc2Cl)CC1)N1CCN(c2ncc(C(F)(F)F)cc2Cl)CC1	31	-3	·	-31	-4	·
COCCCn1c(SCC(=O)N2CCCC2=O)nc2ccccc2c1=O	·	·	0	·	·	·
